Source: article PMC3809117 (AIDS (London, England), 2009)

Key:
[1] = system: HIV LTR in J89 cells; test: LTR-driven GFP expression in J89 cells by flow cytometry; format: cell-based; conditions: overnight incubation with HDACi
How it was run: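 Latently infected Jurkat line carrying EGFP as a reporter of Tat-driven HIV LTR expression, grown in RPMI 1640 with 10% FBS at 37°C, 5% CO2. Cells were PBS-washed, exposed overnight to inhibitor, then fixed in PBS with 2% paraformaldehyde. Live cells were gated, with two-parameter analysis to separate GFP from background. From 10 000 events, %GFP+ was reported as mean ± SE of three independent experiments.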

[2] = system: J89 cells; test: MTT cytotoxicity/proliferation assay in J89 cells; format: cell-based; conditions: 24 h, at concentrations used to induce LTR expression
How it was run: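 Cells were washed in PBS and incubated 24 h across a range of inhibitor concentrations, then assayed with an MTT proliferation kit. Percent proliferating cells was calculated relative to cells in drug-free medium. Run in triplicate.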

[3] = system: latent HIV in resting CD4+ T cells; format: cell-based, HIV-1; conditions: resting CD4+ T cells of aviremic patients on ART, 24 h exposure, compared to PHA
How it was run: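 Resting CD4+ T cells came from leukapheresis by negative selection, from patients with plasma RNA <50 copies/ml. Cells were plated at 2.5, 0.5 or 0.1 million per well and exposed to drug for 24 h. PHA comparator: 1 µg/ml PHA-L, five-fold irradiated allogeneic PBMCs and 20 U/ml IL-2. Cells were then washed and co-cultured with CD8-depleted PBMC. p24 ELISA was read on days 15 and 19, and IUPM derived by maximum likelihood.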

[4] = system: HDACs; conditions: HDAC isoforms inhibited; cited from earlier work
[5] = system: latent HIV in resting CD4+ T cells; conditions: cited from earlier work

SMILES | LTR activation (LTR-driven GFP expression) [1] | cell proliferation (MTT) [2] | induction of virus outgrowth (recovery of replication-competent HIV) [3] | Selectivity [4] | viral outgrowth from resting CD4+ T cells of aviremic HIV-infected individuals on ART [5]
CCC(=O)CCCCC[C@@H]1NC(=O)[C@H]2CCCCN2C(=O)[C@H]([C@@H](C)CC)NC(=O)[C@H](Cc2cn(OC)c3ccccc23)NC1=O [Apicidin, apicidin] | induced LTR activation | slightly antiproliferative | suboptimal | HDAC1, 2, 3 | 
O=C(CCCCCCC(=O)Nc1ccccc1)NO [SAHA, suberoylanilide hydroxamic acid] |  |  |  |  | induce viral outgrowth
CCCC(CCC)C(=O)O [VPA, valproic acid] | effectively induced LTR expression | did not perturb cell proliferation | effective at inducing virus |  | induce viral outgrowth
